Data reported in ChEMBL document CHEMBL1250448, “Inhibitor hijacking of Akt activation” (Nat Chem Biol, 2009).

What was measured:
[1] = target: Protein kinase C gamma type (Homo sapiens) (UniProt P05129); experiment: Inhibition of PKCG at 1 uM in presence of 10 uM ATP by Select Screen kinase assay relative to untreated control
Summary of the method: (§1)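 Commercial SelectScreen profiling panel of 220 purified kinases. Each kinase was tested at a single inhibitor concentration of 1 μM, and activity was expressed as percent inhibition.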

[2] = target: T1, Serine/threonine-protein kinase DCLK2 (Homo sapiens) (UniProt Q8N568); experiment: Inhibition of DCAMKL2 at 1 uM in presence of 100 uM ATP by Select Screen kinase assay relative to untreated control
T1 sequence (whole entry): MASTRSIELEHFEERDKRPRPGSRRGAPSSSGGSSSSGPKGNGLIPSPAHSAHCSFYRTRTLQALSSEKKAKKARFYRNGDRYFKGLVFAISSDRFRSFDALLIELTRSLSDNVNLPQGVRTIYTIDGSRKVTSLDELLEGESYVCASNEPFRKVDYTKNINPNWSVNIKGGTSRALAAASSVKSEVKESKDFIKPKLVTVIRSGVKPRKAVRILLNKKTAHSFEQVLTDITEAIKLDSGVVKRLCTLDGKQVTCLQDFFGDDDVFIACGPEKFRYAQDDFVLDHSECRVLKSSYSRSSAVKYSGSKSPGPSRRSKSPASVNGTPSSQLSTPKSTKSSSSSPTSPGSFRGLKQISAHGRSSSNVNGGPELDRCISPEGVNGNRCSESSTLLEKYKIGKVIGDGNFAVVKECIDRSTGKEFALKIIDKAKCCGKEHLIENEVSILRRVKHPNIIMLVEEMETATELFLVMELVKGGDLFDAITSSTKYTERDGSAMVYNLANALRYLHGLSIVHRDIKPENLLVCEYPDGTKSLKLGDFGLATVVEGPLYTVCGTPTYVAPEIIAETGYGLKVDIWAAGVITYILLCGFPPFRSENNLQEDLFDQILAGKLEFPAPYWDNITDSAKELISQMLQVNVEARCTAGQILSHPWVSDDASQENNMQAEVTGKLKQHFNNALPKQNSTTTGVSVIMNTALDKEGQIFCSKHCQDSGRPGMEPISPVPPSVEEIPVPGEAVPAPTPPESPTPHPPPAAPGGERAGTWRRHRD
Summary of the method: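 Single-point screen at 1 μM against a panel of 220 purified kinases, run by Invitrogen staff as a SelectScreen profiling service. Read-out is percent inhibition of kinase activity.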

[3] = target: Homeodomain-interacting protein kinase 1 (Homo sapiens) (UniProt Q86Z02); experiment: Inhibition of HIPK1 at 1 uM in presence of 10 uM ATP by Select Screen kinase assay relative to untreated control
Summary of the method: (§2)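 Single-concentration profiling at 1 μM against a panel of 220 purified kinases, run as an outsourced SelectScreen kinase profiling service. Activity is expressed as percent inhibition.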

[4] = target: T2, Homeodomain-interacting protein kinase 4 (Homo sapiens) (UniProt Q8NE63); experiment: Inhibition of HIPK4 at 1 uM in presence of 10 uM ATP by Select Screen kinase assay relative to untreated control; summary of the method: as §2
T2 sequence (whole entry): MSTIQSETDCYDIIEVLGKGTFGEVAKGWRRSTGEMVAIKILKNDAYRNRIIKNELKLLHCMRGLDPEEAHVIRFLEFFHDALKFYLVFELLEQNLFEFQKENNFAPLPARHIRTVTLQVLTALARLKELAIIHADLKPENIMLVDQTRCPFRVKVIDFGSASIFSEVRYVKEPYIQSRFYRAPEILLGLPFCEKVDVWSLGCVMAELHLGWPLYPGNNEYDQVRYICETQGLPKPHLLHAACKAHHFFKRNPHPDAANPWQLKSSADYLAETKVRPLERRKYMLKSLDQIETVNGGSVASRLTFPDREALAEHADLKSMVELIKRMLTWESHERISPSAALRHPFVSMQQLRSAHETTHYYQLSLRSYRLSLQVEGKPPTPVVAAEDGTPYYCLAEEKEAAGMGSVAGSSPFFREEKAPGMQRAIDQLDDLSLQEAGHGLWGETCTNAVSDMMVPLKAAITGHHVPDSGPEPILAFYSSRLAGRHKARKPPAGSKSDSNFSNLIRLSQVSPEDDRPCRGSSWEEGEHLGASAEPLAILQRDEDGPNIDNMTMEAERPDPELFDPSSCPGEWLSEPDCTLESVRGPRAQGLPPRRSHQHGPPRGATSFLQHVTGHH

[5] = target: Hepatocyte growth factor receptor (Homo sapiens) (UniProt P08581); experiment: Inhibition of MET at 1 uM in presence of 10 uM ATP by Select Screen kinase assay relative to untreated control; summary of the method: as §2
[6] = target: T3, Serine/threonine-protein kinase Nek9 (Homo sapiens) (UniProt Q8TD19); experiment: Inhibition of NEK9 at 1 uM in presence of 10 uM ATP by Select Screen kinase assay relative to untreated control; summary of the method: as §1
T3 sequence (whole entry): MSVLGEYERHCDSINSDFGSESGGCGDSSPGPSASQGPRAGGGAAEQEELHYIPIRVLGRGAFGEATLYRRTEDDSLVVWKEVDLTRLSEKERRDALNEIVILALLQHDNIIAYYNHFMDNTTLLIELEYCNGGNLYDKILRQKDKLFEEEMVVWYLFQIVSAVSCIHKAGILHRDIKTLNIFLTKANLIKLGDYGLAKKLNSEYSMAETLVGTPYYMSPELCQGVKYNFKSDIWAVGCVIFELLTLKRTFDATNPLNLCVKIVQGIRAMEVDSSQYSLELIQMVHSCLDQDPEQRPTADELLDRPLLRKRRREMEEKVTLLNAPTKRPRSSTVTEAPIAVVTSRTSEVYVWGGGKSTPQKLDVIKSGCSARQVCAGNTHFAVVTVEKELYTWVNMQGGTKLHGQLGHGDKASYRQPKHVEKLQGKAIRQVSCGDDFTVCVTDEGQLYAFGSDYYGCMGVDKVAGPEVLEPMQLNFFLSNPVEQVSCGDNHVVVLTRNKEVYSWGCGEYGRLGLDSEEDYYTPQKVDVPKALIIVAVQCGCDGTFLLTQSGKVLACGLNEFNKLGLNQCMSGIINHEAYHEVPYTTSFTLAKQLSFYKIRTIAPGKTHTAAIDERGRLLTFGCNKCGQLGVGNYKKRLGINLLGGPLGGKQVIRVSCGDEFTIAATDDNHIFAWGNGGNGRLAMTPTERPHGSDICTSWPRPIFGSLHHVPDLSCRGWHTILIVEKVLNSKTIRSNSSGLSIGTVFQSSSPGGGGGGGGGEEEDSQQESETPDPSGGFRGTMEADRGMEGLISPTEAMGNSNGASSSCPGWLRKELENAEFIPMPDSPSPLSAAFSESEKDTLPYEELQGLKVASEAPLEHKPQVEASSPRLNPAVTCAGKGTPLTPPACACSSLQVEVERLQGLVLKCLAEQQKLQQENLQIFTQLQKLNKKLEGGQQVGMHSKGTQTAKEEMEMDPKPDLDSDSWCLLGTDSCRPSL

[7] = target: Serine/threonine-protein kinase PLK3 (Homo sapiens) (UniProt Q9H4B4); experiment: Inhibition of PLK3 at 1 uM in presence of 10 uM ATP by Select Screen kinase assay relative to untreated control; summary of the method: as §1
Sequence of Serine/threonine-protein kinase PLK3 (Homo sapiens) (Q9H4B4 whole entry, looked up): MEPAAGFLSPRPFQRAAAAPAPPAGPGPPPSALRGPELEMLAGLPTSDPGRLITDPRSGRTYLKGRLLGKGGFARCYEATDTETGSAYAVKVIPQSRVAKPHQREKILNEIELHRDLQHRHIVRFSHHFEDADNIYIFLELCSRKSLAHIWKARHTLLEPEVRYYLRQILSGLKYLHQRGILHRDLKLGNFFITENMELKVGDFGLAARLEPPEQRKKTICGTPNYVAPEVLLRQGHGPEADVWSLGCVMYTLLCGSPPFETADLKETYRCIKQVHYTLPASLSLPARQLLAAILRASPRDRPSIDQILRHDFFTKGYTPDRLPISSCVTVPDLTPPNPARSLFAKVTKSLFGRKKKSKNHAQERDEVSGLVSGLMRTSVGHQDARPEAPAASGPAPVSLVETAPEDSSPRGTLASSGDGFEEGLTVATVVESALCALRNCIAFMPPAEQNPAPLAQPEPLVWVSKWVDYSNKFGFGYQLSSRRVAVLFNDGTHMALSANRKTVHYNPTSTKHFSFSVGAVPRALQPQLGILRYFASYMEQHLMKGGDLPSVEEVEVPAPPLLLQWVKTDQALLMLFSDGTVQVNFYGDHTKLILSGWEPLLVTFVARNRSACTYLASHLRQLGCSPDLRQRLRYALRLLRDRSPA

Sequence of Hepatocyte growth factor receptor (Homo sapiens) (P08581 whole entry): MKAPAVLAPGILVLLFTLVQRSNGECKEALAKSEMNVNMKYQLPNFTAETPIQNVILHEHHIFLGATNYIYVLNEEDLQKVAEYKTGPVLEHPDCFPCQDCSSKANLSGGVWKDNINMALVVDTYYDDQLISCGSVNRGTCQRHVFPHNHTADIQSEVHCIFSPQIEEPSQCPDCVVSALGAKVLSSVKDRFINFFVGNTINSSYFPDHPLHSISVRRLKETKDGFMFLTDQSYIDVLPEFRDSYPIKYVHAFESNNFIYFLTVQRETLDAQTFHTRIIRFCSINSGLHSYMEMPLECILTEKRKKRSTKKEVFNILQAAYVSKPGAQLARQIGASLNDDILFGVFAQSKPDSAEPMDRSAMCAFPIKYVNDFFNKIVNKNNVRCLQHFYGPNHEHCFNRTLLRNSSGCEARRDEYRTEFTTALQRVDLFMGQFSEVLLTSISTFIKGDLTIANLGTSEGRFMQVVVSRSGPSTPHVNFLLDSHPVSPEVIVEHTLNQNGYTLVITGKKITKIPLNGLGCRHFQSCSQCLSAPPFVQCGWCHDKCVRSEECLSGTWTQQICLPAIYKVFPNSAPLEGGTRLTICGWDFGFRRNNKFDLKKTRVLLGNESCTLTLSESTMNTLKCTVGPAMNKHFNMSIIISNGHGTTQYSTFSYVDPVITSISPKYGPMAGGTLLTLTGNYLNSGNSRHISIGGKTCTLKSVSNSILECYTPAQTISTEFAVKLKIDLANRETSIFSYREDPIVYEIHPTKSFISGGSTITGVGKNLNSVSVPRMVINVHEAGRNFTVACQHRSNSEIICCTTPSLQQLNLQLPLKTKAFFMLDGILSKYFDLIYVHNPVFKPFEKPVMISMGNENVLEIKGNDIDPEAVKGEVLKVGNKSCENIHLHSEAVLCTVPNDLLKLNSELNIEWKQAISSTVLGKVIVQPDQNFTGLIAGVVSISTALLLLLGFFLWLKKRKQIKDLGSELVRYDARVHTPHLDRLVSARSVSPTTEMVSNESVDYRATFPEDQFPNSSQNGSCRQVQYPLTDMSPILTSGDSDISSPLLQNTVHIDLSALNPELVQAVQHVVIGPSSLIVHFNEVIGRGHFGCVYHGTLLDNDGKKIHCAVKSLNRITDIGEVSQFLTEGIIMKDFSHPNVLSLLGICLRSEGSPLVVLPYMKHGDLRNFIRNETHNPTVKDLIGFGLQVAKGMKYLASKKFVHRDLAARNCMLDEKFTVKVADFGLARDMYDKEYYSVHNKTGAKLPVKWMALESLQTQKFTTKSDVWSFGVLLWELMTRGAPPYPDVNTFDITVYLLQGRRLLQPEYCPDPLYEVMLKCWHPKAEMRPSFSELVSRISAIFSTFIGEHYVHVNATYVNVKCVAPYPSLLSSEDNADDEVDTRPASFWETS
Sequence of Homeodomain-interacting protein kinase 1 (Homo sapiens) (Q86Z02 whole entry, looked up): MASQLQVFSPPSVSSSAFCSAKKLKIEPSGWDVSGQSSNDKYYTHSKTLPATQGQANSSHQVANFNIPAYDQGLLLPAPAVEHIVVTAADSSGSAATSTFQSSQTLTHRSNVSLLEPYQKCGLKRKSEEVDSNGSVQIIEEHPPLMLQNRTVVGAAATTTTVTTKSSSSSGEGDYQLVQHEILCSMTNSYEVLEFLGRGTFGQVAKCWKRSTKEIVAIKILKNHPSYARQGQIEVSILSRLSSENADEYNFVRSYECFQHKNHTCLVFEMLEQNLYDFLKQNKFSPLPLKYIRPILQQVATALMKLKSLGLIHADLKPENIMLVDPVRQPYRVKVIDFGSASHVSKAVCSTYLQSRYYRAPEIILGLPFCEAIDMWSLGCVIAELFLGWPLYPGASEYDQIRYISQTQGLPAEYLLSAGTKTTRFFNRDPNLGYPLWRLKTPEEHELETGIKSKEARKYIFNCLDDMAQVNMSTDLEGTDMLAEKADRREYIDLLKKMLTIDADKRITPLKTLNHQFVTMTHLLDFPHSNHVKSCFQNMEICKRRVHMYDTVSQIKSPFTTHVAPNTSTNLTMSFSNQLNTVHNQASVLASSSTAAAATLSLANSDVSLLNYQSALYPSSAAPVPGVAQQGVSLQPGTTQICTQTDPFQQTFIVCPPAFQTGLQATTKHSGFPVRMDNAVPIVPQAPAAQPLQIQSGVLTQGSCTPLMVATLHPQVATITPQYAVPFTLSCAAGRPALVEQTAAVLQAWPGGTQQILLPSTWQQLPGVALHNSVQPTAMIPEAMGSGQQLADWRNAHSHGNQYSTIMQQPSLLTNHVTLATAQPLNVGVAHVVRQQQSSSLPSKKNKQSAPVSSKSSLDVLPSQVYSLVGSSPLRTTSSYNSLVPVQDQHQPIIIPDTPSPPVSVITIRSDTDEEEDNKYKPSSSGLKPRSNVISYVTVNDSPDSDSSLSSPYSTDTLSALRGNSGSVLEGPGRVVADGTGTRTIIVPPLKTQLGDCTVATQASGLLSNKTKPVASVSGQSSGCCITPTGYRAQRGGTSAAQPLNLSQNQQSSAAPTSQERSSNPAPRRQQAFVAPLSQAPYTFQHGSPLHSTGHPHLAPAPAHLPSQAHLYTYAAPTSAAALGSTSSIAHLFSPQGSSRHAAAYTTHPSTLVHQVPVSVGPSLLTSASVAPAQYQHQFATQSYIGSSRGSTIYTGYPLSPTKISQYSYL

| inhibition [1] [%] | inhibition [2] [%] | inhibition [3] [%] | inhibition [4] [%] | inhibition [5] [%] | inhibition [7] [%] | Compound | inhibition [6] [%] |
| --- | --- | --- | --- | --- | --- | --- | --- |
| 58 | 10 | 18 | 48 | 11 | 51 | O=C(NCCCNc1nc(Nc2cccc(NC(=O)N3CCCC3)c2)ncc1I)c1cccs1 | 88 |
| 28 | 6 | 34 | 18 | 8 | 27 | COc1ccccc1N1CCN(c2ncnc3[nH]nc(Br)c23)CC1 | 12 |

| Compound | inhibition [1] [%] | inhibition [2] [%] | inhibition [3] [%] | inhibition [4] [%] | inhibition [5] [%] | inhibition [7] [%] | inhibition [6] [%] |
| --- | --- | --- | --- | --- | --- | --- | --- |
| Cc1n[nH]c2ccc(-c3cncc(OC[C@@H](N)Cc4c[nH]c5ccccc45)c3)cc12 | 108 | 11 | 68 | 75 | 12 | 7 | 15 |
